Arbovirus anti – antivirals against arbovirus infection, primary screen, cell-based, full library, 10K replicate subset | AID 1251, 2008 | arbovirus infection cell-based antiviral screen | inhibition, % at 10 µM | 200,000 compounds, 0.37% hits; in the data active = inhibition above about 30%
BB579 growth dn – growth inhibitors of yeast BB579 in restrictive medium, primary screen, yeast lifespan-shortening project, S. cerevisiae; 140,000 compounds, 0.51% hits; OD615, 48 h; inhibition, % at 10 µM; AID 804, 2007;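 active = inhibition above a set limit, 3 SD over the mean compound inhibition, cut at about 44% in these data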
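System: Saccharomyces cerevisiae DeaD strain BB579, replicative lifespan model yeast. Buffer or medium: restrictive glucose-based CSMM-D medium. Doses: one dose, 10 µM compound with 0.25% DMSO. Timing: 4 h preincubation and 48 h exposure at 30 °C. Detection: turbidity as optical density at 615 nm. Benchmarks: amphotericin B 10 µg/mL, positive.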
HMGR II inh – inhibitors of E. faecalis class II HMGR, primary screen, biochemical, Enterococcus faecalis. HMG-CoA reductase (Enterococcus faecalis, mvaE). purified E. faecalis HMGR, NADPH absorbance 340 nm kinetic. inhibition, % at 10 µM. 190,000 compounds, 0.41% hits. AID 1066, 2008;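 active = inhibition above a set limit, the median over all tested compounds plus 3 SD, cut at about 9.5% in these data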;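 note: enzyme runs in reverse so mevalonate oxidation gives rising NADPH absorbance; 0% = complete reaction with DMSO and 100% = background rate lacking mevalonate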
Yeast life ext – compounds extending yeast replicative lifespan, primary screen, S. cerevisiae, OD615 | inhibition of the nicotinamide effect, % at 10 µM | 130,000 compounds, 0.68% hits | S. cerevisiae growth with nicotinamide; deaD strain in restrictive glucose medium;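 active = inhibition above a set limit, placed 3 SD over the median of all compounds, cut at about 26% in these data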;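 note: 0% = nicotinamide-treated wells and 100% = cells grown without nicotinamide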
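Material: Modified budding yeast, DeaD strain | Medium: Restrictive glucose medium | Probe or stimulus: 1.5 mM nicotinamide | Dosing: Single dose 10 µM compound, 0.25% DMSO | Times: 48 h at 30 °C | Technique: OD615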
Measles CPE – compounds protecting cells from measles virus cytopathic effect, primary screen, measles RdRp inhibitor project, single point, MLSMR library, absorbance; Measles virus-infected cells, CPE protection; protection (pct of control), % at 4 µM; 140,000 compounds, 1.5% hits; AID 841, 2007; in the data active = protection mostly above about 24%, no sharp cut-off; inactive = mostly below about 26%
Rad51 HR inh – human RAD51 strand exchange inhibitors, primary screen, biochemical, fluorescence | DNA repair protein RAD51 homolog 1 (Homo sapiens), Q06609 | hRad51 DNA strand exchange, fluorescence dequenching | inhibition, % at 10 µM | 200,000 compounds, 0.085% hits | AID 1385, 2008;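 active = inhibition above 40% at the single screening dose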;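 note: 0% = DMSO control wells and 100% = blanks with heterologous ssDNA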
Target sequence (Q06609 whole entry, looked up): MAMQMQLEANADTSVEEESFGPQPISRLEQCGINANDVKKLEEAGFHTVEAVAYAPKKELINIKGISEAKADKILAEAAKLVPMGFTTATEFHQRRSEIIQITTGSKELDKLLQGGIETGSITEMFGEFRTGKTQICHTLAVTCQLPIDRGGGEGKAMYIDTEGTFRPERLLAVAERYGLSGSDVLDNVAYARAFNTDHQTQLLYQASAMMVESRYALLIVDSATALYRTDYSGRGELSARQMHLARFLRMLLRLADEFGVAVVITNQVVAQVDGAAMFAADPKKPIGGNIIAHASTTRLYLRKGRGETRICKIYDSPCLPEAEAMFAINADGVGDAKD
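material = hRad51 filaments on single-stranded DNA | timing = filaments 15 min 37 °C, then compound 30 min | signal = FRET fluorescence dequenching, excitation 485 nm, emission 520 nm | benchmarks = control wells and blank wells on each plate | evaluation = percent inhibition relative to plate controls and blanks | compound = 10 µM final, single point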
The depositor's hits bear a star. Shown are actives, neighbours in structure and some others; about 2.4% of the full set was active somewhere.

How did CCCC(C)C1(CC)C(=O)NC(=Nc2ccccc2)NC1=O (stereo unspecified) do in these assays?
Arbovirus anti: -2; BB579 growth dn: 4; HMGR II inh: -5; Measles CPE: 4; Rad51 HR inh: -10

What do the screens show for `CCN(CC)c1ccc(/C=C/[N+](=O)[O-])cc1`?
Arbovirus anti: -24; HMGR II inh: 0; Rad51 HR inh: -359

How did Clc1ccc(COC(Cn2ccnc2)c2ccc(Cl)cc2Cl)c(Cl)c1 (stereo unspecified) do in these assays?
Arbovirus anti: -44; BB579 growth dn: 100*; HMGR II inh: -4; Yeast life ext: -10; Measles CPE: 6; Rad51 HR inh: -3

Results for O=C1NC(=O)N(c2cccc(Cl)c2)C(=O)/C1=C\c1ccc(Sc2nc3ccccc3[nH]2)o1 ?
Arbovirus anti: 0; BB579 growth dn: -3; HMGR II inh: -2; Yeast life ext: 0; Measles CPE: 13

Results for CN(C)c1ccc(/C=C2/C(=N\O)C3CCN2CC3)cc1 ?
Rad51 HR inh: 21

What do the screens show for `CC(Cc1ccccc1)NC(=O)Cc1ccc(N(C)C)cc1` (stereo unspecified)?
Arbovirus anti: -5; BB579 growth dn: -34; HMGR II inh: 11*; Yeast life ext: 2; Measles CPE: 10; Rad51 HR inh: 9

How did c1ccc(-c2ccc(-c3n(-c4ccccn4)c4ccccc4[n+]3-c3ccccn3)cc2)cc1 do in these assays?
Arbovirus anti: 1; HMGR II inh: -4; Rad51 HR inh: 9

What do the screens show for `Cc1cc(C=O)c(C)n1C1CC1`?
Arbovirus anti: 16; HMGR II inh: 2; Rad51 HR inh: 4

How did COc1ccccc1Cn1c(SCC(=O)C(C)(C)C)nc2cc(C(=O)N3CCC4(CC3)OCCO4)ccc2c1=O do in these assays?
Arbovirus anti: -3; HMGR II inh: -3; Rad51 HR inh: 10

Results for O=C(N/N=C/c1c(O)n(Cc2ccccc2)c(=O)[nH]c1=O)c1ccccc1O ?
Arbovirus anti: 58*; BB579 growth dn: -13; HMGR II inh: -6; Yeast life ext: -2; Measles CPE: 10

What do the screens show for `Cc1ccc(/C=C2\C(=O)NC(=S)N(c3ccc(F)cc3)C2=O)s1`?
Arbovirus anti: -23; HMGR II inh: 2; Rad51 HR inh: 9

Results for COC(=O)C1=C(c2cc3ccccc3s2)C[C@@H]2CC[C@H]1N2C(=O)NCCNC(C)=O ?
Rad51 HR inh: -2

What do the screens show for `Cc1c(C(=O)c2cccc3ccccc23)c2cccc3c2n1[C@H](CN1CCOCC1)CO3`?
Rad51 HR inh: -7

Results for Cc1cccc(OP(=O)(Oc2ccccc2)OC(c2ccccc2)C(F)(F)F)c1 (stereo unspecified) ?
Arbovirus anti: 2; BB579 growth dn: -32; HMGR II inh: 3; Yeast life ext: 2; Measles CPE: 8

How did CC(C)(C)C(=O)NC1CCSC1=O (stereo unspecified) do in these assays?
Arbovirus anti: 11; HMGR II inh: -1; Rad51 HR inh: 9

How did CC(C)(C)C(O)C(Oc1ccc(Cl)cc1)n1cncn1 (stereo unspecified) do in these assays?
Arbovirus anti: -4; BB579 growth dn: 91*; HMGR II inh: 1; Yeast life ext: -21; Measles CPE: 7; Rad51 HR inh: -1

How did COCCCN1CCN(c2nnc3n2-c2sc(Br)cc2C(c2ccccc2Cl)=NC3)CC1 do in these assays?
Arbovirus anti: -2; BB579 growth dn: -26; HMGR II inh: -5; Yeast life ext: 50*; Measles CPE: 6

Results for Cc1ccc(/C=C2\C(=O)NC(=S)N(c3ccccc3F)C2=O)s1 ?
Arbovirus anti: -33; BB579 growth dn: 55*; HMGR II inh: -6; Yeast life ext: 41*; Measles CPE: 0; Rad51 HR inh: -20

What do the screens show for `CP(C)(=O)CCC(=O)O`?
Arbovirus anti: -2; BB579 growth dn: -20; HMGR II inh: -14; Yeast life ext: 36; Measles CPE: 38*; Rad51 HR inh: -2

What do the screens show for `CCOP(=O)(OCC)C(NC(=O)c1ccccc1)=C(Cl)Cl`?
Arbovirus anti: 4; BB579 growth dn: -29; HMGR II inh: -3; Yeast life ext: 7; Measles CPE: 6; Rad51 HR inh: -28

What do the screens show for `CCOC(=O)C1=C(NC(=S)NC(=O)c2ccccc2)c2ccccc2CC12CCCC2`?
Arbovirus anti: 22; BB579 growth dn: -22; HMGR II inh: -2; Yeast life ext: -2; Measles CPE: 62*; Rad51 HR inh: 2

Results for CCc1cccc(C)c1NC(=S)N1CC2CC(C1)c1cccc(=O)n1C2 (stereo unspecified) ?
Arbovirus anti: -4; BB579 growth dn: -9; HMGR II inh: -6; Yeast life ext: -5; Measles CPE: 7; Rad51 HR inh: -6

How did CC(=NCC1CCCO1)c1c(O)n(Cc2ccccc2)c(=O)[nH]c1=O (stereo unspecified) do in these assays?
Arbovirus anti: 5; BB579 growth dn: -54; HMGR II inh: -1; Yeast life ext: 2; Measles CPE: 36*; Rad51 HR inh: 2

What do the screens show for `CN(C)C(=O)Oc1ccc(-c2cn3cc(Cl)ccc3n2)cc1`?
Arbovirus anti: 7; BB579 growth dn: -28; HMGR II inh: 1; Yeast life ext: -6; Measles CPE: 16; Rad51 HR inh: 7

How did COc1ccccc1CCNCc1cc2c(cc1[N+](=O)[O-])OCO2 do in these assays?
Arbovirus anti: 11; BB579 growth dn: -8; HMGR II inh: -3; Yeast life ext: -12; Measles CPE: 1; Rad51 HR inh: -2

Results for CN(C)C(=O)Oc1ccnc2cc(Cl)ccc12 ?
Arbovirus anti: -3; HMGR II inh: 3; Rad51 HR inh: -3

Results for O=C1CC(=O)N(c2ccc(Cl)cc2Cl)C(=O)N1 ?
Arbovirus anti: 3; BB579 growth dn: -7; HMGR II inh: 6; Measles CPE: 8; Rad51 HR inh: -7

How did Oc1c(Cl)c(Cl)c(Cl)c(Cl)c1Cl do in these assays?
Rad51 HR inh: 1

How did O=C(NCCN1CCOCC1)c1ccc(Cl)nc1 do in these assays?
Rad51 HR inh: 40*

What do the screens show for `Cc1cc(Br)ccc1N1C(=O)CC(=O)NC1=O`?
Arbovirus anti: 11; BB579 growth dn: 3; HMGR II inh: -2; Measles CPE: 38*; Rad51 HR inh: 0

How did O=C1NC(=O)N(CCC2=CCCCC2)C(=O)/C1=C\c1cccs1 do in these assays?
Arbovirus anti: 6; BB579 growth dn: 2; HMGR II inh: -1; Yeast life ext: 63*; Measles CPE: 3; Rad51 HR inh: 1

How did O=C(N/N=C/c1c(O)n(Cc2ccc(F)cc2)c(=O)[nH]c1=O)c1ccccc1O do in these assays?
Arbovirus anti: 55*; BB579 growth dn: -6; HMGR II inh: 0; Yeast life ext: -4; Measles CPE: 10; Rad51 HR inh: -8

Assay outcomes from PubChem BioAssay.
